The format of data set [1] is in vivo, Sprague-Dawley rats. Particulars: single-dose group (voriconazole 30 mg/kg); vonoprazan 10 mg/kg oral; rats.
Data set [2] has as its target vonoprazan metabolism in rat liver microsomes. Put plainly: Inhibition of vonoprazan metabolism by voriconazole in rat liver microsomes. Format: in vitro ADME. Particulars: RLM; for mode of inhibition of vonoprazan metabolism: Lineweaver–Burk plot, Ki ≠ αKi. The method in brief: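 Rat liver microsomes were prepared in-house and used at 0.44 mg/mL, with 1 mM NADPH in 100 mM potassium phosphate (pH 7.4) in a 200 µL volume. Test inhibitor was at 0, 1.5, 3, 6 and 12 μM and substrate at 5, 10, 20 and 40 μM. Incubation ran 50 min at 37°C, was stopped by −80°C cooling, then acetonitrile plus IS was added. Substrate was quantified by LC-MS/MS, with Lineweaver–Burk and secondary plots giving Ki and αKi.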
For orientation: Microsomes from liver hold many membrane-bound enzymes, among them those of drug oxidation.

Setting [3] is: 0-12 μM voriconazole, 5-40 μM vonoprazan, Lineweaver–Burk secondary plot.

Two compounds from publication PMC7280087 (Drug Design, Development and Therapy, 2020) can be followed below.

As usually defined, the Ki is a dissociation constant, usually derived from enzyme kinetics or from competition with a known ligand. The low end stands for a stronger hold on the target, the high end for a looser hold on the target.

`CNCc1cc(-c2ccccc2F)n(S(=O)(=O)c2cccnc2)c1` [Vonoprazan, vonoprazan]: the “decrease of CLz/F compared with the control group” value in data set [1] is listed as 2.7 fold.

In data set [2] (setting [3]), `C[C@@H](c1ncncc1F)[C@](O)(Cn1cncn1)c1ccc(F)cc1F` [Voriconazole, voriconazole] returned a Ki of 2690 nM and a αKi of 5.32 µM. In addition, the “mode of inhibition of vonoprazan metabolism” value in data set [2] is “mixed inhibition”. Besides, the “mode of inhibition of vonoprazan metabolism” value in data set [2] (listed as voriconazole) is given as “mixed type”.
